Data reported in paper PMC3878182 (Xenobiotica; the fate of foreign compounds in biological …, 2013).

How the values were obtained:
[1] = Effect of inducer treatment on body and liver weights of rats; assay type: in vivo, Sprague-Dawley rats; settings: i.p. inducer treatment
[2] = test system: CYP3A2; test: Hepatic P450 transcript levels; assay type: in vivo, Sprague-Dawley rats; settings: liver slices from male rats
[3] = test system: CYP1A2; test: Hepatic P450 transcript levels; assay type: in vivo, Sprague-Dawley rats; settings: liver slices from male rats
[4] = test system: liver tissue slices; test: PCB 136 levels and partitioning in liver tissue slice incubations; assay type: in vitro ADME, Sprague-Dawley rats
Procedure, shortened: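 Two liver slices were placed in 2 mL K-H buffer and given test compound (final 5 μM; 10 nmol per incubation; DMSO) for 2 h at 37 °C, 5% CO2/95% air. Slices were washed in cold buffer and homogenized. Medium and homogenate were quantified by GC-63Ni-μECD (DB1-MS column); calibration was linear over 1–1000 ng/mL. Slice levels are per mg protein and as % of dose. n=2 or 3 animals, triplicate incubations, mean ± SD.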

[5] = test system: liver tissue slices; test: Formation of hydroxylated PCB 136 metabolites in liver tissue slices; assay type: in vitro ADME, Sprague-Dawley rats; settings: for ΣOH-PCB as percent of PCB 136: PCB 136 5 μM (10 nmol), 2 h, slices plus medium
[6] = test system: hippocampal slice cultures; test: Propidium iodide; assay type: cell-based, Sprague Dawley rats (PND4 pups)
[7] = test system: ryanodine receptor (RyR); settings: ref Pessah et al., 2006; cited from earlier work
[8] = test system: liver tissue slices; test: Liver slice viability; assay type: cell-based, Sprague-Dawley rats
Procedure, shortened: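 Liver slices came from adult rats, either naive or pretreated with PB or DEX, taken 24 h after the last dose into cold Krebs-Henseleit buffer, pH 7.5. Two slices per vial in 2 mL buffer received test compound (final 5 μM) or DMSO, 2 h, 37 °C, 5 % CO2/95 % air. LDH in medium and homogenate gave % release = A1×D1/(A1×D1+A2×D2); viable was <30 %.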

[9] = test system: hippocampal slice cultures; test: LDH release in hippocampal slice cultures; assay type: cell-based, Sprague Dawley rats (PND4 pups); settings: PCB 136 ≤ 5 μM for 14 d
Procedure, shortened: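 Hippocampi from PND4 pups of timed-pregnant Sprague Dawley rats were cultured as slices. From 5 DIV, racemic test compound or vehicle (0.1 % DMSO) was added to 1 mL medium, renewed every 2 days for 14 days. LDH release was measured with a membrane-integrity fluorescence kit. Mean ± SEM, n = 2 wells per group.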

[10] = test system: hippocampal tissue slices; test: PCB 136 levels in hippocampal tissue slice cultures relative to medium; assay type: in vitro ADME, Sprague Dawley rats (PND4 pups); settings: for Medium-to-tissue slice ratio of PCB 136: day 14
Procedure, shortened: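 Hippocampi from PND4 rat pups were cultured as slices. From 5 DIV, racemic test compound (5 μM; vehicle 0.1% DMSO) was added to 1 mL medium per well, renewed every 2 days for 14 days. Medium from each change and slices at day 14 were stored at −20 °C and analysed. The medium-to-slice ratio was taken at day 14.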

[11] = DEX-treated female rats, PCB 136 5 μM (10 nmol), 2 h, 37°C
[12] = DEX-treated male rats, PCB 136 5 μM (10 nmol), 2 h, 37°C
[13] = PB-treated female rats, PCB 136 5 μM (10 nmol), 2 h, 37°C
[14] = PB-treated male rats, PCB 136 5 μM (10 nmol), 2 h, 37°C
[15] = naïve control (CTL) female rats, PCB 136 5 μM (10 nmol), 2 h, 37°C
[16] = naïve control (CTL) male rats, PCB 136 5 μM (10 nmol), 2 h, 37°C

Compound: CCC1(c2ccccc2)C(=O)NC(=O)NC1=O [Phenobarbital (PB), phenobarbital]
- Liver weight ([1]; female rats): 10.1 ± 0.4 g
- Liver-to-final body weight ratio ([1]; female rats): 4.5 ± 0.2
- Percent change in body weight ([1]; female rats): 5.5 ± 1.3%
- Liver weight ([1]; male rats): 16.0 ± 2.0 g
- Liver-to-final body weight ratio ([1]; male rats): 5.3 ± 0.9
- Percent change in body weight ([1]; male rats): −2.0 ± 7.0%
- CYP3A2 transcript level vs CTL [2]: significantly induced by DEX but not PB
- CYP1A2 transcript level vs CTL [3]: not changed

Compound: Clc1ccc(Cl)c(-c2c(Cl)ccc(Cl)c2Cl)c1Cl [PCB 136, 2,2′,3,3′,6,6′-hexachlorobiphenyl]
- PCB 136 in medium [4, 11]: 6.7 ± 0.7 nmol
- PCB 136 in tissue slices [4, 11]: 2.1 ± 0.3 nmol
- PCB 136 in tissue slices ([4]; DEX-treated female rats, PCB 136 5 μM, 2 h): 42 ± 14 ng/mg protein
- PCB 136 in medium [4, 12]: 5.7 ± 0.3 nmol
- PCB 136 in tissue slices [4, 12]: 1.8 ± 0.4 nmol
- PCB 136 in tissue slices ([4]; DEX-treated male rats, PCB 136 5 μM, 2 h): 27 ± 7 ng/mg protein
- PCB 136 in medium [4, 13]: 9.5 ± 0.5 nmol
- PCB 136 in tissue slices [4, 13]: 2.5 ± 0.4 nmol
- PCB 136 in tissue slices ([4]; PB-treated female rats, PCB 136 5 μM, 2 h): 53 ± 10 ng/mg protein
- PCB 136 in medium [4, 14]: 8.6 ± 0.4 nmol
- PCB 136 in tissue slices [4, 14]: 1.3 ± 0.3 nmol
- PCB 136 in tissue slices ([4]; PB-treated male rats, PCB 136 5 μM, 2 h): 21 ± 6 ng/mg protein
- Percent of total PCB 136 associated with liver tissue slices ([4]; both sexes, all treatment groups): 13–25%
- PCB 136 in tissue slices as percent of total PCB 136 dose added ([4]; female liver slices, 2 h): 21–25%
- PCB 136 in tissue slices as percent of total PCB 136 dose ([4]; male liver slices, 2 h): 13–23%
- PCB 136 in medium [4, 15]: 8.5 ± 0.1 nmol
- PCB 136 in tissue slices [4, 15]: 2.4 ± 0.5 nmol
- PCB 136 in tissue slices ([4]; naïve control (CTL) female rats, PCB 136 5 μM, 2 h): 45 ± 15 ng/mg protein
- PCB 136 in medium [4, 16]: 6.3 ± 0.3 nmol
- PCB 136 in tissue slices [4, 16]: 2.3 ± 0.1 nmol
- PCB 136 in tissue slices ([4]; naïve control (CTL) male rats, PCB 136 5 μM, 2 h): 33 ± 5 ng/mg protein
- ΣOH-PCB as percent of PCB 136 ([5]; DEX-treated female rats): 2.7 ± 1.3%
- ΣOH-PCB as percent of PCB 136 ([5]; PB-treated female rats): 5.3 ± 1.1%
- ΣOH-PCB as percent of PCB 136 ([5]; PB-treated male rats): 11 ± 2.7%
- Percent of total PCB 136 metabolized to OH-PCBs ([5]; liver slices from female rats, within 2 h): ≤ 5%
- Percent of total PCB converted to OH-PCBs ([5]; liver slices from male rats): at least 11%
- ΣOH-PCB as percent of PCB 136 ([5]; naïve control (CTL) male rats): 1.1 ± 0.4%
- PI uptake (confocal images) ([6]; PCB 136 at 5 μM for 14 days vs vehicle): no significant differences
- PI uptake ([6]; racemic PCB 136 at 5 or 10 μM, 3 d exposure from 5 DIV, vs vehicle): had no significant effect on PI uptake
- RyR activity / sensitization [7]: RyR active
- Acute toxicity to liver slices ([8]; 2 h incubation with PCB 136 at 5 μM): not acutely toxic
- LDH release to the medium ([8]; all slices used in the PCB 136 metabolism experiments, 2 h incubation): 13.2 ± 6.6%
- LDH release ([8]; slices treated with PCB 136 5 μM, 2 h): 13.1 ± 6.6%
- LDH release relative to vehicle controls [9]: did not significantly alter LDH release
- PCB 136 in slices as percent of the PCB 136 (1.8 μg) added on day 12 ([10]; female pups): 1.5 ± 0.8%
- Average PCB 136 amount associated with the tissue slices ([10]; female pups, after 14 days): 27 ± 15 ng
- Medium-to-tissue slice ratio of PCB 136 ([10]; female pups): 24 ± 8
- PCB 136 in slices as percent of total PCB dose added ([10]; female pups, total dose 12.6 μg): 0.2%
- PCB 136 in slices as percent of the PCB 136 (1.8 μg) added on day 12 ([10]; male pups): 1.8 ± 0.3%
- PCB 136 amount associated with tissue slices ([10]; male pups, after 14 days): 32 ± 6 ng
- Medium-to-tissue slice ratio of PCB 136 ([10]; male pups): 26 ± 10
- PCB 136 in slices as percent of total PCB dose ([10]; male pups, total dose 12.6 μg): 0.3%
- Average PCB 136 concentration in the incubation medium ([10]; slice cultures from female pups, 5 μM racemic PCB 136, 14 days): 830 ± 80 ng/mL
- Average PCB 136 levels in the incubation medium ([10]; slice cultures from male pups, 5 μM racemic PCB 136, 14 days): 570 ± 220 ng/mL
